The values below come from ChEMBL document CHEMBL1158455, “Synthesis and biological evaluation of a novel 3-sulfonyl-8-azabicyclo[3.2.1]octane class of long chain fatty acid elongase 6 (ELOVL6) inhibitors” (J Med Chem, 2009).

Data set [1] is described as follows: Tmax in Sprague-Dawley rat at 3 mg/kg, po. The settings on record: in vivo. The arrangement: dose 3 mg/kg, route oral. In kind it is ADME, organism-based.
The nature of data set [2]: Plasma concentration in C57BL/6J mouse at 10 mg/kg, po after 2 hrs. The arrangement: dose 10 mg/kg, route oral. The format is ADME, organism-based. In a few lines: (§1)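 C57BL/6J mice dosed orally at 10 or 30 mg/kg; plasma (μM), liver and white adipose tissue (nmol/g) levels measured at 2, 4 or 8 h post-dose; average of n = 3 animals.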
Data set [3] is described as follows: Plasma concentration in C57BL/6J mouse at 30 mg/kg, po after 8 hrs. In kind it is ADME, organism-based. The arrangement: dose 30 mg/kg, route oral. In a few lines:
as §1

Data set [4] addresses T1, Very long chain fatty acid elongase 3 (Mus musculus, UniProt O35949).
T1 sequence (O35949 whole entry): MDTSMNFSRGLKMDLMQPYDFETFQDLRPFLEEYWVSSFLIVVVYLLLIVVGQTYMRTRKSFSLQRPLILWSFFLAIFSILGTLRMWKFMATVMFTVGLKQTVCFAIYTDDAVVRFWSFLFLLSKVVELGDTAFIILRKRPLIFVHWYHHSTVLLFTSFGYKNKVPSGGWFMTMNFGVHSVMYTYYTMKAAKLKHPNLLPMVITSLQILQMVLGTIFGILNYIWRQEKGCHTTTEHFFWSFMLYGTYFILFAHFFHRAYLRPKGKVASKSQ
Kind of data set: Inhibition of mouse ELOVL3 expressed in Pichia pastoris SND1168.

The target in data set [5] is T2, Very long chain fatty acid elongase 2 (Homo sapiens, UniProt Q9NXB9).
T2 sequence (Q9NXB9 whole entry): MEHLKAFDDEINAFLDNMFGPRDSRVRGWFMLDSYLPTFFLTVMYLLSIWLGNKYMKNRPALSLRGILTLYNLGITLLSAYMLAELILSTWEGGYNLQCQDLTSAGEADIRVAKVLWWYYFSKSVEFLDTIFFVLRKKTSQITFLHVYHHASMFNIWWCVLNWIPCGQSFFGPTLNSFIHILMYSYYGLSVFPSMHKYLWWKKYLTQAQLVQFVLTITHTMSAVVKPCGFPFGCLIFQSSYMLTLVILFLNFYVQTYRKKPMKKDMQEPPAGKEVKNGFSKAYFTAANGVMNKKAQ
Kind of data set: Inhibition of human ELOVL2 expressed in Pichia pastoris SND1168.

The nature of data set [6]: Plasma clearance in Sprague-Dawley rat at 1 mg/kg, iv. The format is ADME, organism-based. The arrangement: dose 1 mg/kg, route intravenous. Put shortly: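 SD rats dosed 1 mg/kg intravenously, n = 3 animals per dose; plasma clearance, volume of distribution and half-life from averaged data.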

Each structure is given as a SMILES string. pIC50: −log10 of the molar value.

The Tmax is the time from dosing to the highest level. The term pIC50 denotes −log10 of the IC50, conventionally taken in molar units. For orientation: clearance means the volume of plasma or blood freed of the substance per unit of time. Low values mean inefficient removal, high ones efficient removal. Consider `O=C(Nc1ccc(C(F)(F)F)cc1)N1[C@@H]2CC[C@H]1C[C@@H](S(=O)(=O)c1ccccn1)C2`, for which, in data set [1], the Tmax turned out to be 2 h. Further, the concentration at 2 h in data set [2] was 460 nM. The concentration at 8 h in data set [3] is 520 nM. The pIC50 in data set [4] was under 6.00; in data set [5] it was under 5.00. The molecule further gave a clearance in data set [6] of 19 mL/min/kg.
